Source: PubChem BioAssay
MrgX1 agonist – activates human MrgX1 receptor signaling | MrgX1-HEK293 cells, Fluo-4 calcium fluorescence, agonist mode; active compounds read high | B-score at 10 µM | 0.44% of 310,000 active | AID 588627;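 active = calcium response B-score plate-corrected fluorescence ratio at least 3 library SD, with starting fluorescence B-score inside 5 SD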
Target sequence (Q96LB2 whole entry, looked up): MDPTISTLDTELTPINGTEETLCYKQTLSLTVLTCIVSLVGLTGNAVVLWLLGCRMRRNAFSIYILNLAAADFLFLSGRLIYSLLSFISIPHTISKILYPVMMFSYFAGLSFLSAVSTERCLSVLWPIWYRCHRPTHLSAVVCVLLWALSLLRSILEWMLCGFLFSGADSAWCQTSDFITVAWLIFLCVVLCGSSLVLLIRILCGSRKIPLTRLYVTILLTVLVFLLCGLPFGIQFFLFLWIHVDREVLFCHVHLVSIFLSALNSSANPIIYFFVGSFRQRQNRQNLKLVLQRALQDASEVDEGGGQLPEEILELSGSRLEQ
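Material: HEK293 cells stably expressing human MrgX1 receptor | Quantity: 15,000 cells per well | Times: Cells plated overnight, dye loaded 0.5 h 37 °C, 0.5 h room temperature | Measured by: Kinetic Fluo-4 NW fluorescence of intracellular calcium | Control set: Positive and negative controls per plate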
RGS4 block – inhibitors of human RGS4; P49798; HEK293 M3R/RGS4 inducible, Fluo-4 calcium flux; active compounds read high; triggered by carbachol at its EC20; B-score at 10 µM; 0.45% of 310,000 active; AID 463165;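 active = B-score, a plate-corrected calcium signal, over three deviations above library mean, with baseline fluorescence within five deviations of library mean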;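 note: RGS4 expression induced by doxycycline in cells with stable M3 receptor; B-score is computed from the integrated fluorescence ratio over baseline after carbachol; higher B-score means a larger calcium signal and so more RGS4 inhibition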
Target sequence (P49798 whole entry, looked up): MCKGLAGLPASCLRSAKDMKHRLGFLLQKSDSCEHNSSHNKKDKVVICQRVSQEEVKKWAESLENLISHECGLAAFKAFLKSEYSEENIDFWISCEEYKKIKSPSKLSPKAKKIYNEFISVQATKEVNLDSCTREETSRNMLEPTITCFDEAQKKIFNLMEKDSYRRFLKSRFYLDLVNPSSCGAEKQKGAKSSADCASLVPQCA
RGS4 act – potentiators or activators of RGS4; 0.92% of 310,000 active; B-score at 10 µM; HEK293 M3R/inducible RGS4, carbachol calcium flux Fluo4; active compounds read low; AID 463111;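 active = B-score of the integrated calcium signal more than 4 SD below the library mean, with starting fluorescence not abnormally high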;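 note: negative B-score means reduced calcium response which marks RGS4 activation or potentiation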
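Also added: carbachol at ECmax as muscarinic agonist stimulus; Assay system: HEK293 cells with stable M3R and inducible RGS4; Timing: overnight RGS4 induction, 30 min dye load 37 °C, 20 min compound RT; Measured by: Fluo4-AM (2 µM) calcium-flux fluorescence, kinetic read.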
MrgX1 allo act – allosterically activates human MrgX1 receptor signaling. Q96LB2. 0.63% of 310,000 active. MrgX1-HEK293, Fluo-4 calcium flux, FDSS; active compounds read high. B-score at 10 µM;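 active = plate-corrected calcium response at least 3 library SD above typical, normal starting fluorescence, not activating the receptor alone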;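 note: compound read alongside a low EC10 to EC30 dose of BAM8-22 agonist; peak minus trough fluorescence over baseline measured at the second addition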
MrgX1 antagonist – antagonists of human MrgX1 receptor; Q96LB2; MRGX1-HEK293 calcium flux, Fluo-4, BAM8-22 antagonism; active compounds read low; B-score at 10 µM; 1.3% of 310,000 active; AID 588676;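 active = calcium-response B-score plate-corrected more than 3 library SD below zero, starting fluorescence within 5 deviations, no agonist response on first addition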;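 note: peak minus trough fluorescence over baseline after final BAM8-22 challenge near maximal dose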
RGS4 act valid – confirmation of RGS4 activators | HEK293 M3R/RGS4 inducible, carbachol calcium flux Fluo4 | inhibition, % at 10 µM | shares compounds with RGS4 act | 89% of 1,100 active;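 active = inhibition above 3 SD of the buffer control wells, cut at about 41% in these data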;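 note: signal is the integrated peak-minus-minimum Fluo4 fluorescence over baseline ratio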
M3R Ca counter – RGS4 activator counter-screen hit in non-induced cells; shares compounds with RGS4 act; HEK293 M3R non-induced RGS4, Fluo4 calcium flux; after carbachol challenge at its EC90; inhibition, % at 10 µM; 82% of 1,100 active; AID 602283;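 active = inhibition exceeding 3 SD of buffer-only control wells, cut at about 26% in these data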;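 note: percent drop in integrated peak-minus-baseline over baseline Fluo4 ratio after carbachol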
RGS4 block valid – RGS4 inhibitor validation. shares compounds with RGS4 block. HEK293 M3R/RGS4, carbachol calcium Fluo-4 fluorescence; carbachol added at its EC20; 0 = buffer wells, 100 = carbachol control. calcium response, % at 10 µM. 65% of 1,700 active. AID 492999;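 active = duplicate-averaged calcium response above the buffer-only control mean plus 5 SD of those controls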;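 note: integrated fluorescence ratio F max minus min over baseline F0; higher response in RGS4-induced cells means RGS4 inhibition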
RGS4 uninduced – non-induced cell nonspecific activity of RGS4 inhibitors; shares compounds with RGS4 block; HEK293 M3R non-induced, carbachol calcium Fluo-4; submaximal (EC20) carbachol stimulus; buffer wells 0%, carbachol control wells 100%; AID 493000; 20% of 1,900 active; activity (percent), % at 10 µM; call rule not given here;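 note: RGS4 induction absent so cells express M3R without RGS4; higher means more calcium signal and flags a non-specific hit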
M3R basal Ca ctr – second RGS4 inhibitor counter-screen in uninduced cells lacking carbachol; shares compounds with RGS4 block; 22% of 1,900 active; calcium response (agonist-mode artifact), % at 10 µM; HEK293 M3R/RGS4 non-induced, Fluo-4 calcium, no carbachol; normalised: buffer wells 0%, carbachol wells 100%;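 active = duplicate-averaged calcium rise in uninduced cells above buffer wells' mean plus 5 SD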
MrgX1 ag reconf – reconfirmed activator of human MrgX1 receptor signaling; shares compounds with MrgX1 agonist; MrgX1-HEK293, Fluo-4 calcium fluorescence, FDSS; activation, % at 10 µM; 78% of 600 active; AID 602412;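 active = calcium signal rise, corrected for plate position, at least 3 library SD high, with starting brightness within 5 such deviations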
MrgX1 allo conf – human MrgX1 positive allosteric modulation, re-confirmation | 13% of 1,200 active | MrgX1-HEK293, Fluo-4 calcium fluorescence, FDSS | shares compounds with MrgX1 allo act | AID 602413 | activation (ratio percentage), % at 10 µM;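 active = ratio at least 3 SD above the weak peptide control, stable starting fluorescence, no direct agonism earlier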;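 note: compound followed by low BAM8-22 agonist challenge near EC20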
MrgX1 antag conf – human MrgX1 receptor antagonism, re-confirmation screen; MrgX1-HEK293, BAM8-22 calcium flux, Fluo-4; active compounds read low; 19% of 2,300 active; remaining BAM8-22 calcium response % of control (active compounds read low), % at 10 µM; shares compounds with MrgX1 antagonist; AID 602420;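 active = remaining agonist calcium response no higher than 100% minus 3 SD of agonist-only control wells, with starting fluorescence near control levels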;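 note: agonist BAM8-22 given at a near maximal EC90 to ECmax level; peak minus minimum fluorescence divided by baseline after agonist addition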
HEK293 Ca flux – MrgX1 antagonist counter-screen hit in parental HEK293 cells. fluorescence ratio F(max-min)/F0 at 10 µM. 2% of 4,000 active. shares compounds with MrgX1 antagonist. Fluo-4 calcium fluorescence, FDSS. AID 624111;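 active = duplicate-averaged calcium fluorescence ratio at least three times the standard deviation of buffer wells, a nonspecific response in parental cells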
HEK293 Ca counter – MrgX1 allosteric activator counter-screen hit in parental HEK293 cells | parental HEK293 calcium flux, Fluo-4 fluorescence ratio; active compounds read high | fluorescence ratio F(max-min)/F0 at 10 µM | shares compounds with MrgX1 antagonist | 0.4% of 4,000 active;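 active = calcium fluorescence ratio, averaged over duplicates, at least 3 SD of the buffer-well ratio, meaning a nonspecific response in receptor-free cells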;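 note: untransfected parental HEK293 lacking MrgX1 used as counterscreen for MrgX1 allosteric activators; fluorescence change taken during the second addition on a kinetic imager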
HEK293 Ca cntr2 – MrgX1 activator counter-screen hit in parental HEK293 cells | shares compounds with MrgX1 antagonist | Fluo-4 calcium fluorescence (FDSS); active compounds read high | fluorescence ratio F(max-min)/F0 at 10 µM | 8.7% of 4,000 active;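 active = calcium fluorescence ratio at least three times the spread of buffer wells, meaning a non-specific response in parental cells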
Each line names hits and unclear results; the compound was inactive in the other large screens (follow-up assays come after a bar, where shown). Hits are enriched below; roughly 3.5% of the tested compounds scored in any of these assays.

C=CCn1c(SCCN2CCCC2)nc2c([nH]c3ccccc32)c1=O	RGS4 act -8.45, MrgX1 antagonist -4.59 | RGS4 act valid 63.5 | M3R Ca counter inactive | MrgX1 antag conf inactive | HEK293 Ca flux inactive | HEK293 Ca counter inactive | HEK293 Ca cntr2 inactive
Cc1nc(Sc2ccccc2)c(C#N)cc1-c1ccccc1	RGS4 act -10.2, MrgX1 allo act 6.79 | RGS4 act valid 94.0 | M3R Ca counter 63.3 | MrgX1 allo conf inactive | HEK293 Ca flux inactive | HEK293 Ca counter inactive | HEK293 Ca cntr2 inactive
CCOC(=O)[C@@H]1[C@H]2COc3ccccc3[C@H]2N2C(=O)N(c3ccc(C)cc3)C(=O)[C@]12C	none | RGS4 block valid inactive | RGS4 uninduced inactive | M3R basal Ca ctr inactive
CCOC(=O)c1cnc2c(C)cccc2c1NCc1ccco1	RGS4 act -12, MrgX1 allo act 7.6 | RGS4 act valid 92 | M3R Ca counter 94 | MrgX1 allo conf inactive | HEK293 Ca flux inactive | HEK293 Ca counter inactive | HEK293 Ca cntr2 inactive
CC(=O)Nc1ccc2[nH]c3ccccc3c2c1	none
CCCc1ccc(-c2cc(NC(=O)CSc3nnc(N)s3)n(-c3ccccc3)n2)cc1	RGS4 block 8.8 | RGS4 block valid 20% | RGS4 uninduced inactive | M3R basal Ca ctr inactive
CCCOc1ccc(N2C(=O)CC(S/C(N)=N/N=C(\C)c3cccs3)C2=O)cc1 (configuration not stated)	none | RGS4 uninduced inactive | M3R basal Ca ctr inactive
CS(=O)(=O)c1sc(C#N)c2c1C(=O)CC(c1ccccc1)C2 (configuration not stated)	MrgX1 agonist 37, RGS4 act -9 | RGS4 act valid 53 | M3R Ca counter inactive | MrgX1 ag reconf 257% | HEK293 Ca flux inactive | HEK293 Ca counter inactive | HEK293 Ca cntr2 53
CCOC(=O)C1=C(Cc2ccc(F)cc2)C(=O)c2ccccc2C1=O	MrgX1 agonist 108, RGS4 act -9.1 | RGS4 act valid 89 | M3R Ca counter 46 | MrgX1 ag reconf 163% | HEK293 Ca flux inactive | HEK293 Ca counter inactive | HEK293 Ca cntr2 54
CC(c1ccccc1)N1C(=O)c2ccccc2C1O (configuration not stated)	none
CCOc1ccc(CCNC(=O)COC(=O)c2cccnc2SC)cc1OCC	none
CC1(C)CC(=O)C2=C(C1)Nc1ccccc1NC2	MrgX1 agonist 34, RGS4 act -7.9 | RGS4 act valid inactive | M3R Ca counter inactive | MrgX1 ag reconf inactive | HEK293 Ca flux inactive | HEK293 Ca counter inactive | HEK293 Ca cntr2 inactive
Cc1ccc(OCc2ccc(C(=O)N3CCCC3)o2)cc1C	RGS4 act -7.9, MrgX1 antagonist -5.3 | RGS4 act valid 73 | M3R Ca counter 84 | MrgX1 antag conf 73% | HEK293 Ca flux inactive | HEK293 Ca counter inactive | HEK293 Ca cntr2 inactive
CCOC(=O)[C@@H]1[C@H]2COc3ccccc3[C@@H]2N2C(=O)N(c3ccccc3)C(=O)[C@]12C	none | RGS4 block valid inactive | RGS4 uninduced inactive | M3R basal Ca ctr inactive
O=C(COC(=O)/C=C/c1ccc([N+](=O)[O-])cc1)NCc1ccccc1	none
CCCCOc1ccc(/C=c2\sc3ncnn3c2=O)cc1	none | RGS4 block valid inactive | RGS4 uninduced inactive | M3R basal Ca ctr inactive
O=C(NCC(O)CO)c1csc(Nc2cccc3ccccc23)n1 (configuration not stated)	none
COc1ccc2c(c1)c(C(O)CN1CCN(Cc3ccc4c(c3)OCO4)CC1)c(C)n2C (configuration not stated)	none
CCOC(=O)c1c(-c2cccs2)csc1NC(C)=O	none
CCOC(=O)c1cccc(Nc2nc(-c3cccnc3)nc3ccccc23)c1	RGS4 act -8.06, MrgX1 antagonist -4.58 | RGS4 act valid 57.0 | M3R Ca counter inactive | MrgX1 antag conf inactive | HEK293 Ca flux inactive | HEK293 Ca counter inactive | HEK293 Ca cntr2 inactive
c1ccc(Cn2nnc3cnccc32)cc1	RGS4 act -8.4, MrgX1 antagonist -6.7 | RGS4 act valid inactive | M3R Ca counter inactive | MrgX1 antag conf inactive | HEK293 Ca flux inactive | HEK293 Ca counter inactive | HEK293 Ca cntr2 inactive
CC12CCC(=O)N1C(C(=O)Nc1nc3ccc(S(C)(=O)=O)cc3s1)CS2 (configuration not stated)	none
COc1ccc(CC(=O)Nc2cccc(-c3nnc(-c4cccc(C)c4)o3)c2)cc1OC	RGS4 act -9.9, MrgX1 antagonist -12 | RGS4 act valid 94 | M3R Ca counter 94 | MrgX1 antag conf 5.5% | HEK293 Ca flux inactive | HEK293 Ca counter inactive | HEK293 Ca cntr2 inactive
Cc1cc(C)nc(/N=C(\N)Nc2ccc(OCc3ccccc3)cc2)n1	MrgX1 agonist 161, RGS4 act -10 | RGS4 act valid 87 | M3R Ca counter 62 | MrgX1 ag reconf 590% | HEK293 Ca flux inactive | HEK293 Ca counter inactive | HEK293 Ca cntr2 128
CN(C)CCC(=O)N1c2ccccc2Sc2ccc(Cl)cc21	RGS4 act -14 | RGS4 act valid 94 | M3R Ca counter 98
Cc1ccc(Nc2nnc(-c3ccccc3N)o2)cc1C	none
CNc1ccc(Br)cc(C(=O)/C=C/c2cc(OC)ccc2OC)c1=O	none
CS(=O)(=O)N(CC(=O)Nc1cccc(Br)c1)Cc1ccccc1	none
CCN(CC)CC#CC(OC)(c1ccccc1)c1ccccc1	RGS4 act -9.68, MrgX1 allo act 8.03 | RGS4 act valid 92.5 | M3R Ca counter 88.3 | MrgX1 allo conf inactive | HEK293 Ca flux inactive | HEK293 Ca counter inactive | HEK293 Ca cntr2 inactive
